Assay results: ChEMBL document CHEMBL4000256, “Light-Regulated NO Release as a Novel Strategy To Overcome Doxorubicin Multidrug Resistance” (ACS Med Chem Lett, 2017)
Activity calls are given as the source filed them. No cut-off for these calls is given here.

Legend:
[1] = test system: H9c2; assay: Dark toxicity against rat H9c2 cells at 5 uM measured after 20 mins by spectrophotometric method; assay type: cell-based; conditions: h9c2, 20 min
Outline: (§1)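 Human fibroblasts or rat H9c2 cardiomyocytes kept 20 min at room temperature in PBS, either in the dark or irradiated at λexc 400 nm, 7 mW/cm2, with or without 5 μM test agent. Cytotoxicity measured in triplicate; means ± SD, n = 3.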

[2] = test system: M14; assay: Dark toxicity in human M14 cells assessed as increase in nitrite levels at 5 uM measured after 20 mins by Griess reagent based spectrophotometric method; assay type: cell-based; conditions: m14, 20 min
[3] = test system: M14; assay: Dark toxicity in human M14 cells assessed as increase in LDH release at 5 uM measured after 20 mins by spectrophotometric method; assay type: cell-based; conditions: m14, 20 min
Outline: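 Cells (M14 melanoma, human fibroblasts or rat H9c2 cardiomyocytes) kept 20 min at room temperature in PBS in the dark, with 5 μM compound, given alone or with equimolar 5 μM doxorubicin. Cytotoxicity read as extracellular LDH release. Triplicate measurements, n = 3.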

[4] = test system: Fibroblast; assay: Dark toxicity against human fibroblasts at 5 uM measured after 20 mins by spectrophotometric method; assay type: cell-based; outline: as §1
[5] = test system: Fibroblast; assay: Cytotoxicity against 7 mW/cm'2 irradiated human fibroblasts at 5 uM measured after 20 mins by spectrophotometric method; assay type: cell-based; outline: as §1
[6] = test system: M14; assay: Cytotoxicity against 7 mW/cm'2 irradiated human M14 cells assessed as increase in LDH release at 5 uM measured after 20 mins by spectrophotometric method; assay type: functional, cell-based
Outline: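 Cells (M14 melanoma, human fibroblasts or rat H9c2 cardiomyocytes) kept 20 min at room temperature in PBS under 400 nm light (7 mW/cm2), alone or with 5 μM compound, given alone or with equimolar 5 μM doxorubicin. Damage read as extracellular LDH release. Triplicate measurements, n = 3.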

[7] = organism: Bos taurus; assay: Binding affinity to calf thymus duplex DNA by fluorescence spectroscopic method
[8] = test system: H9c2; assay: Cytotoxicity against 7 mW/cm'2 irradiated rat H9c2 cells at 5 uM measured after 20 mins by spectrophotometric method; assay type: cell-based; conditions: h9c2, 20 min; outline: as §1

K [7]: 630000 M⁻¹
Structure (SMILES): COc1cccc2c1C(=O)c1c(O)c3c(c(O)c1C2=O)C[C@@](O)(C(=O)CO)C[C@@H]3O[C@H]1C[C@H](N)[C@H](O)[C@H](C)O1.Cl [DOXORUBICIN HYDROCHLORIDE]
Activity [1]: Toxic
Activity [2]: Non-Toxic
Activity [3]: Non-Toxic
Activity [4]: Toxic
Activity [5]: Toxic
Activity [6]: inactive
Activity [8]: Toxic
